Data: ChEMBL document CHEMBL2346608, “New annelated thieno[2,3-e][1,2,3]triazolo[1,5-a]pyrimidines, with potent anticancer activity, designed through VLAK protocol” (2013)

Legend:
Format in all cases: functional
MDA-MB-435 = assay: Antiproliferative activity against human MDA-MB-435 cells after 48 hrs by sulforhodamine B assay; conditions: MDA-MB-435, 48 h
In short: (§1)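 Cells grown in RPMI 1640 with 5% FBS and 2 mM L-glutamine, plated at 5000–40,000 cells/well and preincubated 24 h at 37 °C, 5% CO2. Five drug concentrations (10-fold or ½-log dilutions from DMSO stocks) applied for 48 h. TCA-fixed (final 10% adherent, 16% suspension), SRB-stained, A515 read. Growth versus time-zero and control wells gave GI50, TGI, LC50.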

LOX IMVI = assay: Antiproliferative activity against human LOXIMVI cells after 48 hrs by sulforhodamine B assay; in short: as §1
NCI-H322M = assay: Antiproliferative activity against human NCI-H322M cells after 48 hrs by sulforhodamine B assay; in short: as §1
Malme-3M = assay: Antiproliferative activity against human MALME-3M cells after 48 hrs by sulforhodamine B assay; in short: as §1
SF-295 = assay: Antiproliferative activity against human SF295 cells after 48 hrs by sulforhodamine B assay; conditions: SF-295, 48 h; in short: as §1
NCI/ADR-RES = assay: Antiproliferative activity against human NCI/ADR-RES cells after 48 hrs by sulforhodamine B assay; in short: as §1
SK-MEL-5 = assay: Antiproliferative activity against human SK-MEL-5 cells after 48 hrs by sulforhodamine B assay; conditions: SK-MEL-5, 48 h; in short: as §1
SK-MEL-28 = assay: Antiproliferative activity against human SK-MEL-28 cells after 48 hrs by sulforhodamine B assay; conditions: SK-MEL-28, 48 h; in short: as §1
NCI-H226 = assay: Antiproliferative activity against human NCI-H226 cells after 48 hrs by sulforhodamine B assay; conditions: NCI-H226, 48 h; in short: as §1
OVCAR-3 = assay: Antiproliferative activity against human OVCAR3 cells after 48 hrs by sulforhodamine B assay; conditions: OVCAR-3, 48 h; in short: as §1
SN12C = assay: Antiproliferative activity against human SN12C cells after 48 hrs by sulforhodamine B assay; in short: as §1
KM12 = assay: Antiproliferative activity against human KM12 cells after 48 hrs by sulforhodamine B assay; conditions: KM12, 48 h; in short: as §1
HL-60 = assay: Antiproliferative activity against human HL60 (TB) cells after 48 hrs by sulforhodamine B assay; conditions: HL-60, 48 h
In short: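 NCI 60-cell panel protocol: cells in RPMI 1640 with 5% FBS and 2 mM L-glutamine, plated 24 h at 37 °C/5% CO2 before dosing. Compounds dissolved in DMSO and tested at five concentrations (10-fold or ½ log serial dilutions) for 48 h. Suspension cells fixed with 80% TCA (final 16%), SRB stained, absorbance at 515 nm. GI50 derived from time-zero-corrected growth.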

DU-145 = assay: Antiproliferative activity against human DU145 cells after 48 hrs by sulforhodamine B assay; conditions: DU-145, 48 h; in short: as §1
U-251 = assay: Antiproliferative activity against human U251 cells after 48 hrs by sulforhodamine B assay; conditions: U-251, 48 h
In short: (§2)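 Cells in RPMI 1640 with 5% FBS and 2 mM L-glutamine were seeded at 5000–40,000/well according to doubling time and preincubated 24 h at 37 °C in 5% CO2. Time-zero plates were TCA-fixed when drug was added. Five 10-fold or ½-log dilutions from DMSO stocks were added for 48 h. After SRB staining, A515 was read and GI50 derived from [(Ti−Tz)/(C−Tz)]×100 = 50.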

M14 = assay: Antiproliferative activity against human M14 cells after 48 hrs by sulforhodamine B assay; conditions: M14, 48 h; in short: as §1
HT-29 = assay: Antiproliferative activity against human HT-29 cells after 48 hrs by sulforhodamine B assay; conditions: HT-29, 48 h; in short: as §1
UO-31 = assay: Antiproliferative activity against human UO31 cells after 48 hrs by sulforhodamine B assay; conditions: UO-31, 48 h; in short: as §2
NCI-H460 = assay: Antiproliferative activity against human NCI-H460 cells after 48 hrs by sulforhodamine B assay; conditions: NCI-H460, 48 h; in short: as §1
MOLT-4 = assay: Antiproliferative activity against human MOLT4 cells after 48 hrs by sulforhodamine B assay; conditions: MOLT-4, 48 h; in short: as §1
NCI-H23 = assay: Antiproliferative activity against human NCI-H23 cells after 48 hrs by sulforhodamine B assay; conditions: NCI-H23, 48 h; in short: as §1
HCT-116 = assay: Antiproliferative activity against human HCT116 cells after 48 hrs by sulforhodamine B assay; conditions: HCT-116, 48 h; in short: as §1
SNB-19 = assay: Antiproliferative activity against human SNB19 cells after 48 hrs by sulforhodamine B assay; conditions: SNB-19, 48 h; in short: as §1
NCI-H522 = assay: Antiproliferative activity against human NCI-H522 cells after 48 hrs by sulforhodamine B assay; conditions: NCI-H522, 48 h; in short: as §1
UACC-257 = assay: Antiproliferative activity against human UACC257 cells after 48 hrs by sulforhodamine B assay; conditions: UACC-257, 48 h; in short: as §2
CCRF-CEM = assay: Antiproliferative activity against human CCRF-CEM cells after 48 hrs by sulforhodamine B assay; in short: as §1
ACHN = assay: Antiproliferative activity against human ACHN cells after 48 hrs by sulforhodamine B assay; in short: as §1
[1] = read-out: pLC50 (the source's name) (converted)

Q: What does the source list for `CN1CCN(CCCn2c(=O)c3sc4ncccc4c3n3nnc(-c4ccccc4)c23)CC1`?
A: GI50 (MDA-MB-435): 1170 nM; LC50 (MDA-MB-435): 13.2 µM; TGI (MDA-MB-435; read-out: pTGI (converted)): 3.02 µM; GI50 (LOX IMVI): 5.37 µM; CC50 (LOX IMVI; [1]): 25.1 µM; TGI (LOX IMVI; read-out: pTGI (converted)): 11.5 µM; GI50 (NCI-H322M): 6.17 µM; LC50 (NCI-H322M): 26.9 µM; TGI (NCI-H322M; read-out: pTGI (converted)): 12.9 µM; GI50 (Malme-3M): 9.33 µM; LC50 (Malme-3M): 33.9 µM; TGI (Malme-3M; read-out: pTGI (converted)): 17.8 µM; GI50 (SF-295): 5.62 µM; LC50 (SF-295): 26.9 µM; TGI (SF-295; read-out: pTGI (converted)): 12.3 µM; GI50 (NCI/ADR-RES): 7.24 µM; LC50 (NCI/ADR-RES): 28.2 µM; TGI (NCI/ADR-RES; read-out: pTGI (converted)): 14.1 µM; GI50 (SK-MEL-5): 7.24 µM; LC50 (SK-MEL-5): 26.3 µM; TGI (SK-MEL-5; read-out: pTGI (converted)): 13.8 µM; GI50 (SK-MEL-28): 8.71 µM; LC50 (SK-MEL-28): 28.2 µM; TGI (SK-MEL-28; read-out: pTGI (converted)): 15.8 µM; GI50 (NCI-H226): 7.41 µM; LC50 (NCI-H226): 31.6 µM; TGI (NCI-H226; read-out: pTGI (converted)): 15.1 µM; GI50 (OVCAR-3): 2290 nM; LC50 (OVCAR-3): 20.4 µM; TGI (OVCAR-3; read-out: pTGI (converted)): 7.59 µM; GI50 (SN12C): 7.24 µM; LC50 (SN12C): 28.2 µM; TGI (SN12C; read-out: pTGI (converted)): 14.1 µM; GI50 (KM12): 4.27 µM; LC50 (KM12): 24.5 µM; TGI (KM12; read-out: pTGI (converted)): 10.7 µM; GI50 (HL-60): 794 nM; CC50 (HL-60; [1]): 3.8 µM; TGI (HL-60; read-out: pTGI (converted)): 1740 nM; GI50 (DU-145): 5.89 µM; LC50 (DU-145): 25.1 µM; TGI (DU-145; read-out: pTGI (converted)): 12.3 µM; GI50 (U-251): 5.25 µM; LC50 (U-251): 24 µM; TGI (U-251; read-out: pTGI (converted)): 11.2 µM; GI50 (M14): 2140 nM; LC50 (M14): 20.9 µM; TGI (M14; read-out: pTGI (converted)): 7.41 µM; GI50 (HT-29): 2880 nM; LC50 (HT-29): 23.4 µM; TGI (HT-29; read-out: pTGI (converted)): 9.55 µM; GI50 (UO-31): 5.13 µM; LC50 (UO-31): 28.2 µM; TGI (UO-31; read-out: pTGI (converted)): 12 µM; GI50 (NCI-H460): 6.92 µM; LC50 (NCI-H460): 26.9 µM; TGI (NCI-H460; read-out: pTGI (converted)): 13.8 µM; GI50 (MOLT-4): 1550 nM; LC50 (MOLT-4): 21.4 µM; TGI (MOLT-4; read-out: pTGI (converted)): 4.9 µM; GI50 (NCI-H23): 8.13 µM; LC50 (NCI-H23): 28.8 µM; TGI (NCI-H23; read-out: pTGI (converted)): 15.5 µM; GI50 (HCT-116): 5.25 µM; LC50 (HCT-116): 26.3 µM; TGI (HCT-116; read-out: pTGI (converted)): 11.7 µM; GI50 (SNB-19): 8.32 µM; LC50 (SNB-19): 29.5 µM; TGI (SNB-19; read-out: pTGI (converted)): 15.8 µM; GI50 (NCI-H522): 7.24 µM; LC50 (NCI-H522): 28.8 µM; TGI (NCI-H522; read-out: pTGI (converted)): 14.5 µM; GI50 (UACC-257): 2290 nM; LC50 (UACC-257): 20.4 µM; TGI (UACC-257; read-out: pTGI (converted)): 7.59 µM; GI50 (CCRF-CEM): 1550 nM; LC50 (CCRF-CEM): 24.5 µM; TGI (CCRF-CEM; read-out: pTGI (converted)): 5.25 µM; GI50 (ACHN): 8.13 µM; LC50 (50% lethal concentration) (ACHN): 27.5 µM; TGI (ACHN; read-out: pTGI (converted)): 15.1 µM
